pKi: −log10 of the molar value.
What was measured:
[1] = Ratio of fCmax associated with acute adverse effect in mouse at 150 to 300 mg/kg, ip to IC50 for PAK1/2-mediated phosphorylation of MEK1 at serine 298 in human EBC1 cells
How it was run: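 Mice were dosed at multiple levels, orally or intraperitoneally, and monitored for acute adverse signs. The minimum unbound plasma Cmax associated with adverse effects was converted from total drug concentration and compared with the cellular IC50 for phospho-MEK1 S298 inhibition.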

[2] = molecular target: Serine/threonine-protein kinase PAK 1 (Homo sapiens, UniProt Q13153); assay: Inhibition of human recombinant N-terminal 6-His-tagged PAK1 kinase domain (249 to 545 residues) expressed in Escherichia coli BL21(DE3) assessed as phosphorylation of coumarin labeled FRET peptide substrate at Ser/Thr19 preincubated for 10 mins followed by ATP addition measured after 60 mins by Z'-LYTE assay
Serine/threonine-protein kinase PAK 1, sequence (Q13153 whole entry, the tested form may be a part): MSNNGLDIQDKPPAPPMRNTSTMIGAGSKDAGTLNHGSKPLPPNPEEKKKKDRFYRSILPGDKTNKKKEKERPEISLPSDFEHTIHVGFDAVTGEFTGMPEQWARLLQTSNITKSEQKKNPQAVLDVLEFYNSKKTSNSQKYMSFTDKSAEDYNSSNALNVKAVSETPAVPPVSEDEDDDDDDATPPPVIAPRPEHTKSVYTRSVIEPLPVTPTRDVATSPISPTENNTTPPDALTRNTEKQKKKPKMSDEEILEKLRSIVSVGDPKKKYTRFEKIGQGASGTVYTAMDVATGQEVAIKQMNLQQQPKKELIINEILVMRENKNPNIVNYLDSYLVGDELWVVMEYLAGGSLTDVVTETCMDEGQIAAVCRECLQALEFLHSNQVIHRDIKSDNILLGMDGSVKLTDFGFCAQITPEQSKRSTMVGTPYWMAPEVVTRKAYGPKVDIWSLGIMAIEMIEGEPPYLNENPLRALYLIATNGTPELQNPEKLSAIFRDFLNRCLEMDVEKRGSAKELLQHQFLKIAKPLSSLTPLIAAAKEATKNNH

Mus musculus [3] = assay: fCmax associated with acute adverse effect in mouse at 150 to 300 mg/kg, ip; assay type: ADME, organism-based; conditions: in vivo
How it was run: (§1)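 Mouse tolerability studies at multiple doses, oral or intraperitoneal. Minimum unbound plasma concentration associated with adverse effects (total Cmax converted to unbound) compared with IC50 for inhibition of MEK1 S298 phosphorylation in cells.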

[4] = molecular target: Serine/threonine-protein kinase PAK 2 (Homo sapiens, UniProt Q13177); assay: Inhibition of human recombinant PAK2 assessed as phosphorylation of coumarin labeled FRET peptide substrate at Ser/Thr19 preincubated for 10 mins followed by ATP addition measured after 60 mins by Z'-LYTE assay
Serine/threonine-protein kinase PAK 2, sequence (Q13177 whole entry): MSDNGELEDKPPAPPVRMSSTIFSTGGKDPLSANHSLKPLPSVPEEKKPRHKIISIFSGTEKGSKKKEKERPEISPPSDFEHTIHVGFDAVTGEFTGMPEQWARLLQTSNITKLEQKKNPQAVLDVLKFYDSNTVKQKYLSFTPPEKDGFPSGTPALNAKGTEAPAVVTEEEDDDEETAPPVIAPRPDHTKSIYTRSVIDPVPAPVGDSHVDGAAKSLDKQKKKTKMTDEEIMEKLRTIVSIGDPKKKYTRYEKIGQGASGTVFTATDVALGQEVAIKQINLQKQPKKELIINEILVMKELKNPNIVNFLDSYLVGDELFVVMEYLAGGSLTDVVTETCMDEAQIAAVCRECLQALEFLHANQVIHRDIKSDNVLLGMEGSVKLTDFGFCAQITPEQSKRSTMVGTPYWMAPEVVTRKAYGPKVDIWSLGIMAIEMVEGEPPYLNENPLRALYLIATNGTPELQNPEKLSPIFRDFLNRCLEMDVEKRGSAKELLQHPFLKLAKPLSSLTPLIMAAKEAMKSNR

[5] = molecular target: Serine/threonine-protein kinase PAK 1/PAK 2 (Homo sapiens, UniProt Q13177+Q13153); assay: Inhibition of PAK1/2 in human EBC1 cells assessed as phosphorylation of MEK1 at serine 298 after 2 hrs by HTRF assay; assay type: cell-based
[6] = Cmax associated with acute adverse effect in mouse at 150 to 300 mg/kg, ip; assay type: ADME, organism-based; conditions: in vivo
How it was run: (§2)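 Mouse tolerability studies tested multiple doses, given orally or intraperitoneally. Plasma drug concentrations were measured, including at a 15 min time point. The minimum concentration associated with adverse clinical signs or death was taken as the adverse Cmax and was converted to an unbound value.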

[7] = Fraction unbound in mouse plasma at 150 to 300 mg/kg, ip; assay type: ADME, organism-based
Mus musculus [8] = assay: fCmax associated with acute adverse effect in mouse at 50 to 100 mg/kg, ip; assay type: ADME, organism-based; conditions: in vivo; how it was run: as §1
[9] = Ratio of fCmax associated with acute adverse effect in mouse at 50 to 100 mg/kg, ip to IC50 for PAK1/2-mediated phosphorylation of MEK1 at serine 298 in human EBC1 cells; how it was run: as §1
[10] = Cmax associated with acute adverse effect in mouse at 50 to 100 mg/kg, ip; assay type: ADME, organism-based; conditions: in vivo; how it was run: as §2
[11] = Fraction unbound in mouse plasma at 50 to 100 mg/kg, ip; assay type: ADME, organism-based
Mus musculus [12] = assay: fCmax associated with acute adverse effect in mouse at 100 to 200 mg/kg, ip; assay type: ADME, organism-based; conditions: in vivo; how it was run: as §1
[13] = Fraction unbound in mouse plasma at 100 to 200 mg/kg, ip; assay type: ADME, organism-based
[14] = Ratio of fCmax associated with acute adverse effect in mouse at 100 to 200 mg/kg, ip to IC50 for PAK1/2-mediated phosphorylation of MEK1 at serine 298 in human EBC1 cells
[15] = Cmax associated with acute adverse effect in mouse at 100 to 200 mg/kg, ip; assay type: ADME, organism-based; conditions: in vivo; how it was run: as §2
Mus musculus [16] = assay: fCmax in mouse at 100 mg/kg, ip; assay type: ADME, organism-based; conditions: in vivo; how it was run: as §1
[17] = Fraction unbound in mouse plasma at 100 mg/kg, ip; assay type: ADME, organism-based
[18] = Cmax in mouse at 100 mg/kg, ip; assay type: ADME, organism-based; parameters: dose 100 mg/kg, route intraperitoneal; conditions: in vivo

Structure (SMILES): CNc1ncc2cc(-c3ccc(-n4cccc(C)c4=O)cc3C3CC3)c(=O)n(C[C@@H]3CNCCO3)c2n1
- Ratio [1]: 1
- pKi [2]: 6.02
- fCmax (Mus musculus [3]): 1.6 µM
- pKi [4]: 5.44
- IC50 [5]: 15 µM
- Cmax [6]: 63 µM
- fraction unbound [7]: 0.025

Structure (SMILES): Cc1nccn(-c2ccc(-c3cc4cnc(NC5COC5)nc4n(CC4CCNCC4(F)F)c3=O)c(Cl)c2)c1=O (single isomer, unassigned)
- pKi [2]: 8.28
- fCmax (Mus musculus [8]): 0.89 µM
- pKi [4]: 8.34
- IC50 [5]: 0.28 µM
- Ratio [9]: 1
- Cmax [10]: 12 µM
- fraction unbound [11]: 0.076

Structure (SMILES): Cc1cncc(-c2ccc(-c3cc4cncnc4n(C[C@H]4CC[C@H](N)CC4)c3=O)c(Cl)c2)n1
- pKi [2]: 6.43
- fCmax (Mus musculus [12]): 6.1 µM
- pKi [4]: 6.03
- IC50 [5]: 6 µM
- fraction unbound [13]: 0.104
- Ratio [14]: 1
- Cmax [15]: 59 µM

Structure (SMILES): CNc1ncc2cc(-c3ccc(-n4ccc(C)cc4=O)cc3Cl)c(=O)n(C[C@H]3CNCCO3)c2n1
- fCmax (Mus musculus [16]): 5.7 µM
- pKi [2]: 6.03
- pKi [4]: 5.64
- IC50 [5]: > 30 µM
- fraction unbound [17]: 0.143
- Cmax [18]: 40 µM
